From ChEMBL document CHEMBL4732167, “Structure based design, synthesis, and biological evaluation of imidazole derivatives targeting dihydropteroate synthase enzyme” (Bioorg Med Chem Lett, 2021)
Converted amounts (≈) assume the structure as drawn.

Experiments:
[1] = test system: Streptococcus pyogenes; assay: Antibacterial activity against Streptococcus pyogenes MTCC 442 assessed as bacterial growth inhibition; assay type: functional
[2] = test system: Staphylococcus aureus; assay: Antibacterial activity against Staphylococcus aureus MTCC 96 assessed as bacterial growth inhibition; assay type: functional
[3] = Antioxidant activity assessed as nitric oxide radical scavenging activity at 100 ug/ml (reference value: 25.8 to 41.6 %); assay type: functional; details: dose 100.0 µg/ml
In short: (§1)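 Nitric oxide radical scavenging was tested at 0, 25, 50, 75 and 100 µg/ml of compound.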

[4] = Antioxidant activity assessed as hydrogen peroxide radical scavenging activity at 50 ug/ml (reference value: 23.6 to 43.1 %); assay type: functional; details: dose 50.0 µg/ml
In short: (§2)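 Hydrogen peroxide scavenging was measured across a compound series of 0, 25, 50, 75 and 100 µg/ml.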

[5] = test system: Candida albicans; assay: Antifungal activity against Candida albicans MTCC 227 assessed as fungal growth inhibition; assay type: functional
[6] = Antioxidant activity assessed as DPPH radical scavenging activity at 25 ug/ml (reference value: 22 to 40.2 %); assay type: functional; details: dose 25.0 µg/ml
In short: (§3)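 DPPH radical scavenging was measured at 0, 25, 50, 75 and 100 µg/ml of each compound. Ascorbic acid was the reference.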

[7] = Antioxidant activity assessed as DPPH radical scavenging activity at 100 dilution; assay type: functional
[8] = Antioxidant activity assessed as DPPH radical scavenging activity at 75 ug/ml (reference value: 22 to 40.2 %); assay type: functional; details: dose 75.0 µg/ml; in short: as §3
[9] = Antioxidant activity assessed as hydrogen peroxide radical scavenging activity at 25 ug/ml (reference value: 23.6 to 43.1 %); assay type: functional; details: dose 25.0 µg/ml; in short: as §2
[10] = test system: Pseudomonas aeruginosa; assay: Antibacterial activity against Pseudomonas aeruginosa MTCC 1688 assessed as bacterial growth inhibition; assay type: functional
[11] = test system: Enterococcus; assay: Antibacterial activity against vancomycin-resistant Enterococcus assessed as inhibition of bacterial growth; assay type: functional
In short: (§4)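 Growth inhibition of the drug-resistant strain was read out as the minimum inhibitory concentration (MIC), reported in µg/mL. The same protocol was also run on an ESBL strain.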

[12] = test system: Escherichia coli; assay: Antibacterial activity against Escherichia coli MTCC 443 assessed as bacterial growth inhibition; assay type: functional
[13] = Antioxidant activity assessed as nitric oxide radical scavenging activity at 75 ug/ml (reference value: 25.8 to 41.6 %); assay type: functional; details: dose 75.0 µg/ml; in short: as §1
[14] = test system: Staphylococcus aureus; assay: Antibacterial activity against methicillin-resistant Staphylococcus aureus assessed as inhibition of bacterial growth; assay type: functional; in short: as §4
[15] = test system: Aspergillus clavatus; assay: Antifungal activity against Aspergillus clavatus MTCC 1323 assessed as fungal growth inhibition; assay type: functional
[16] = Antioxidant activity assessed as nitric oxide radical scavenging activity at 50 ug/ml (reference value: 25.8 to 41.6 %); assay type: functional; details: dose 50.0 µg/ml; in short: as §1
[17] = Antioxidant activity assessed as hydrogen peroxide radical scavenging activity at 75 ug/ml (reference value: 23.6 to 43.1 %); assay type: functional; details: dose 75.0 µg/ml; in short: as §2
[18] = test system: Plasmodium falciparum; assay: Antimalarial activity against Plasmodium falciparum assessed as parasite growth inhibition; assay type: functional, organism-based
[19] = Antioxidant activity assessed as DPPH radical scavenging activity at 100 ug/ml (reference value: 22 to 40.2 %); assay type: functional; details: dose 100.0 µg/ml; in short: as §3
[20] = test system: Mycobacterium tuberculosis; assay: Antibacterial activity against Mycobacterium tuberculosis H37Rv assessed as bacterial growth inhibition; assay type: functional
[21] = Antioxidant activity assessed as hydrogen peroxide radical scavenging activity at 100 ug/ml (reference value: 23.6 to 43.1 %); assay type: functional; details: dose 100.0 µg/ml; in short: as §2
[22] = test system: Aspergillus niger; assay: Antifungal activity against Aspergillus niger MTCC 282 assessed as fungal growth inhibition; assay type: functional
[23] = Antioxidant activity assessed as DPPH radical scavenging activity at 50 ug/ml (reference value: 22 to 40.2 %); assay type: functional; details: dose 50.0 µg/ml; in short: as §3
[24] = Antioxidant activity assessed as nitric oxide radical scavenging activity at 25 ug/ml (reference value: 25.8 to 41.6 %); assay type: functional; details: dose 25.0 µg/ml; in short: as §1
[25] = test system: Bacteria; assay: Antibacterial activity against ESBL-producing bacteria assessed as bacterial growth inhibition; assay type: functional
In short: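 Values are minimum inhibitory concentrations (MIC) in µg/mL, determined at an outside microbiology laboratory.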

Structure (SMILES) | MIC [1] [µg/mL] | MIC [2] [µg/mL] | Activity [3] [%] | Activity [4] [%] | MFC [5] [µg/mL] | Activity [6] [%] | Activity [8] [%] | Activity [9] [%] | MIC [10] [µg/mL] | MIC [11] [µg/mL] | MIC [12] [µg/mL] | Activity [13] [%] | MIC [14] [µg/mL] | MFC [15] [µg/mL] | Activity [16] [%] | Activity [17] [%] | Activity [19] [%] | Activity [21] [%] | Activity [23] [%] | Activity [24] [%] | further results
CC(=O)c1c(C)nc(SCC(=O)Nc2ccc(OC(=O)c3cccs3)cc2)n1-c1ccc(F)cc1 | 125 (≈ 245 µM) | 125 (≈ 245 µM) | 89.1 | 59.3 | 500 (≈ 981 µM) | 44.3 | 65.4 | 48.6 | 62.5 (≈ 123 µM) | 125 (≈ 245 µM) | 100 (≈ 196 µM) | 79.5 | 250 (≈ 491 µM) | 250 (≈ 491 µM) | 59.3 | 67.6 | 89.6 | 79.6 | 51.4 | 50.6 | Activity [7]: 89.6%; IC50 [18]: 1.14 µg/mL (≈ 2.24 µM); MIC [20]: 100 µg/mL (≈ 196 µM); MFC [22]: 500 µg/mL (≈ 981 µM); MIC [25]: 125 µg/mL (≈ 245 µM)
CC(=O)c1c(C)nc(SCC(=O)Nc2ccc(OC(=O)c3ccco3)cc2)n1-c1ccc(Br)cc1 | 250 (≈ 451 µM) | 100 (≈ 180 µM) | 86.7 | 68.7 | 1000 (≈ 1800 µM) | 43.2 | 64.8 | 51.7 | 250 (≈ 451 µM) | 250 (≈ 451 µM) | 100 (≈ 180 µM) | 75.8 | 100 (≈ 180 µM) | 500 (≈ 902 µM) | 65.3 | 79 | 88.7 | 86.5 | 57.1 | 49.3 | IC50 [18]: 1.18 µg/mL (≈ 2.13 µM); MIC [20]: 25 µg/mL (≈ 45.1 µM); MFC [22]: 500 µg/mL (≈ 902 µM); MIC [25]: 250 µg/mL (≈ 451 µM)
COc1ccc(COc2ccc(NC(=O)CSc3nc(C)c(C(C)=O)n3-c3ccc(Br)cc3)cc2)cc1 | 125 (≈ 215 µM) | 250 (≈ 431 µM) | 84.3 | 60.7 | 500 (≈ 861 µM) | 34.8 | 59.7 | 47 | 50 (≈ 86.1 µM) | 250 (≈ 431 µM) | 125 (≈ 215 µM) | 75.3 | 500 (≈ 861 µM) | 1000 (≈ 1720 µM) | 65.4 | 71 | 73.2 | 84.3 | 41.3 | 51.7 | IC50 [18]: 1.25 µg/mL (≈ 2.15 µM); MIC [20]: 250 µg/mL (≈ 431 µM); MFC [22]: > 1000 µg/mL; MIC [25]: 250 µg/mL (≈ 431 µM)
CC(=O)c1c(C)nc(SCC(=O)Nc2ccc(OCc3ccc(F)cc3)cc2)n1-c1ccc(F)cc1 | 125 (≈ 246 µM) | 62.5 (≈ 123 µM) | 89.6 | 53.4 | 500 (≈ 985 µM) | 34.8 | 71.6 | 46.1 | 100 (≈ 197 µM) | 125 (≈ 246 µM) | 125 (≈ 246 µM) | 70.3 | 100 (≈ 197 µM) | 500 (≈ 985 µM) | 60.4 | 63.1 | 89.4 | 71.2 | 56.4 | 46.8 | Activity [7]: 89.4%; IC50 [18]: 0.82 µg/mL (≈ 1.62 µM); MIC [20]: 100 µg/mL (≈ 197 µM); MFC [22]: 1000 µg/mL (≈ 1970 µM); MIC [25]: 250 µg/mL (≈ 493 µM)
CC(=O)c1c(C)nc(SCC(=O)Nc2ccc(OC(=O)c3ccc(Cl)cc3)cc2)n1-c1ccc(Br)cc1 | 100 (≈ 167 µM) | 250 (≈ 417 µM) | 90.8 | 54.2 | 1000 (≈ 1670 µM) | 45.2 | 65.2 | 38.7 | 100 (≈ 167 µM) | 500 (≈ 835 µM) | 125 (≈ 209 µM) | 82.3 | 500 (≈ 835 µM) | 500 (≈ 835 µM) | 62.4 | 68.9 | 83.1 | 86.1 | 52.1 | 38 | IC50 [18]: 1.04 µg/mL (≈ 1.74 µM); MIC [20]: 12.5 µg/mL (≈ 20.9 µM); MFC [22]: 500 µg/mL (≈ 835 µM); MIC [25]: 250 µg/mL (≈ 417 µM)
COc1ccc(-n2c(SCC(=O)Nc3ccc(OCc4ccc(F)cc4)cc3)nc(C)c2C(C)=O)cc1 | 100 (≈ 192 µM) | 100 (≈ 192 µM) | 90.5 | 68.1 | 500 (≈ 962 µM) | 31.6 | 67.2 | 54 | 25 (≈ 48.1 µM) | 100 (≈ 192 µM) | 12.5 (≈ 24.1 µM) | 81.4 | 125 (≈ 241 µM) | 500 (≈ 962 µM) | 63.4 | 79.8 | 84.3 | 84.3 | 54.2 | 45.8 | IC50 [18]: 1.4 µg/mL (≈ 2.69 µM); MIC [20]: 50 µg/mL (≈ 96.2 µM); MFC [22]: 500 µg/mL (≈ 962 µM); MIC [25]: 25 µg/mL (≈ 48.1 µM)
O=C1O[C@H]([C@@H](O)CO)C(O)=C1O |  |  | 91.7 | 80.6 |  | 75.1 | 89 | 75.1 |  |  |  | 89 |  |  | 80.6 | 89 | 91.7 | 91.7 | 80.6 | 75.1 | Activity [7]: 91.7%
